IC50 and selectivity ratio data for 27 compounds are collected here from ChEMBL document CHEMBL1250547, “Synthesis and evaluation of original amidoximes as antileishmanial agents” (Bioorg Med Chem, 2010).

One data set has as its system Leishmania donovani. The data set is described as follows: Antileishmanial activity against promastigotes of Leishmania donovani HOM/IN/01/2001 after 72 hrs by flow cytometry. It counts as functional, organism-based. The following applies: HOM/IN/01/2001, 72 h. The procedure, abridged:
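GFP-transfected late log-phase promastigotes in M199 with 10% FCS and 500 µg/mL G418, seeded at about 10⁵ parasites/mL; compounds in DMSO (final <0.5% v/v) over a concentration range in duplicate; 72 h at 27 °C; growth read by green fluorescence flow cytometry; DMSO and pentamidine controls; IC50 versus control by non-linear regression of dose-response curves.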

The nature of data set [1]: Selectivity index, ratio of IC50 for human THP1 cells to IC50 for promastigotes of Leishmania donovani HOM/IN/01/2001. It counts as toxicity, cell-based, THP-1. The following applies: read-out: Selectivity Index.
The next data set relates to THP-1. The data set is described as follows: Cytotoxicity against human THP1 cells after 72 hrs by flow cytometry. It counts as cell-based. The following applies: THP-1, 72 h. A digest of the protocol: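 Late log-phase THP1 monocytes in phenol red-free RPMI 1640 with 10% FCS, 2% L-glutamine, 1% penicillin-streptomycin; compound range in duplicate, DMSO final <0.5% v/v; 72 h at 37 °C, 6% CO2; propidium iodide staining, live cells counted by flow cytometry; doxorubicin, pentamidine and solvent controls; IC50 by non-linear regression, mean of three independent experiments.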
(In general: In flow cytometry, cells or beads pass a laser one at a time.)

Each structure is given as a SMILES string.

Regarding `N/C(=N\O)c1ccc(/C=C/c2ccc(C3=C(S(=O)(=O)c4ccc(/C(N)=N/O)cc4)CC(c4ccccc4)(c4ccccc4)O3)cc2)cc1`, the IC50 (in general, the point on the concentration scale where inhibition reaches its midpoint) in the data set with Leishmania donovani is more than 50 µM; in the data set with THP-1 it was 41.3 µM. For the same compound, the selectivity ratio in data set [1] was less than 0.9.

For the compound `N/C(=N\O)c1ccc(C(=O)CS(=O)(=O)c2ccc(/C(N)=N/O)cc2)cc1`, the IC50 in the data set on Leishmania donovani and in the data set on THP-1 was more than 125 µM each time.

As for `CC1(Cc2ccccc2)CC(S(=O)(=O)c2ccccc2)=C(c2ccc(/C(N)=N/O)cc2)O1` (centres undefined), the concentration for half-maximal inhibition (IC50) stood at 30.3 µM in the data set on Leishmania donovani and 94.6 µM in the data set with THP-1. The selectivity ratio in data set [1] is 3.1.

As to `CC1(Cc2ccccc2)CC(S(=O)(=O)c2ccc(/C(N)=N/O)cc2)=C(c2ccccc2)O1` (centres undefined), the results for the IC50 in the data set on Leishmania donovani and in the data set with THP-1 were 8.3 µM and 54.7 µM, respectively. For the same compound, the selectivity ratio in data set [1] worked out at 6.6.

For the compound `N/C(=N\O)c1ccc(S(=O)(=O)C2=C(c3ccc(Nc4cccc(/C(N)=N/O)c4)cc3)OC(c3ccccc3)(c3ccccc3)C2)cc1`, the half-inhibitory concentration (IC50) in the data set with Leishmania donovani is more than 50 µM; in the data set with THP-1, 48.1 µM. In addition, in data set [1], the selectivity ratio is less than 1.

Take `N/C(=N\O)c1ccc(Nc2ccc(S(=O)(=O)C3=C(c4ccc(/C(N)=N/O)cc4)OC(c4ccccc4)(c4ccccc4)C3)cc2)cc1`: the results for the IC50 in the data set on Leishmania donovani and with THP-1 were 39.1 µM and more than 50 µM, respectively. Further, the selectivity ratio in data set [1] was more than 1.3.

Consider `CC1(Cc2ccccc2)CC(S(=O)(=O)c2ccc(Nc3cccc(/C(N)=N/O)c3)cc2)=C(c2ccc(/C(N)=N/O)cc2)O1` (centres undefined), for which the concentration for half-maximal inhibition (IC50) in the data set with Leishmania donovani was more than 50 µM; in the data set with THP-1, 46.6 µM. In data set [1], the selectivity ratio is less than 1.

With `CC1(Cc2ccccc2)CC(S(=O)(=O)c2ccc(/C(N)=N/O)cc2)=C(c2ccc(Nc3ccc(/C(N)=N/O)cc3)cc2)O1` (centres undefined), the IC50 with Leishmania donovani was found to be 30.1 µM; with THP-1 it was 9.8 µM. Also, in data set [1], the selectivity ratio was 0.3.

On to `N/C(=N\O)c1ccc(C2=C(S(=O)(=O)c3ccc(Nc4ccccc4/C(N)=N/O)cc3)CC(c3ccccc3)(c3ccccc3)O2)cc1`, for which the concentration for half-maximal inhibition (IC50) in the data set with Leishmania donovani is 39.1 µM; with THP-1 it was more than 50 µM. In addition, in data set [1], the selectivity ratio is more than 1.3.

As for `CC1(Cc2ccccc2)CC(S(=O)(=O)c2ccc(Nc3ccccc3/C(N)=N/O)cc2)=C(c2ccc(/C(N)=N/O)cc2)O1` (centres undefined), the IC50 in the data set on Leishmania donovani worked out at 48.3 µM; with THP-1 it was 48.4 µM. For the same compound, the selectivity ratio in data set [1] stood at 1.

As to `N/C(=N\O)c1ccc(C2=C(S(=O)(=O)c3ccc(Nc4cccc(/C(N)=N/O)c4)cc3)CC(c3ccccc3)(c3ccccc3)O2)cc1`, the IC50 in the data set on Leishmania donovani and in the data set on THP-1 was more than 50 µM each time.

On to `CC1(Cc2ccccc2)CC(S(=O)(=O)c2ccc(Nc3ccc(/C(N)=N/O)cc3)cc2)=C(c2ccc(/C(N)=N/O)cc2)O1` (centres undefined), for which the IC50 is more than 50 µM in the data set with Leishmania donovani and 47.6 µM with THP-1. The selectivity ratio in data set [1] is less than 1.

The compound `COc1cccc2c1C(=O)c1c(O)c3c(c(O)c1C2=O)C[C@@](O)(C(=O)CO)C[C@@H]3O[C@H]1C[C@H](N)[C@H](O)[C@H](C)O1` [DOXORUBICIN] had an IC50 in the data set on THP-1 of 0.008 µM.

On to `CC1(Cc2ccccc2)CC(S(=O)(=O)c2ccc(/C(N)=N/O)cc2)=C(c2ccc(/C(N)=N/O)cc2)O1` (centres undefined), for which the IC50 in the data set with Leishmania donovani and in the data set with THP-1 was 99.5 µM each time. Further, in data set [1], the selectivity ratio turned out to be 1.

Regarding `N/C(=N\O)c1ccc(C2=C(S(=O)(=O)c3ccccc3)CC(c3ccccc3)(c3ccccc3)O2)cc1`, the IC50 in the data set with Leishmania donovani turned out to be 20.6 µM; with THP-1, 30.6 µM. In addition, in data set [1], the selectivity ratio came to 1.5.

For the compound `N/C(=N\O)c1ccc(C(=O)CS(=O)(=O)c2ccccc2)cc1`, the IC50 in the data set on Leishmania donovani and in the data set with THP-1 was more than 125 µM in each case.

As to `N=C(N)c1ccc(OCCCCCOc2ccc(C(=N)N)cc2)cc1` [PENTAMIDINE], the results for the concentration for half-maximal inhibition (IC50) with Leishmania donovani and in the data set on THP-1 were 11.2 µM and 31.2 µM, respectively. Also, the selectivity ratio in data set [1] was 2.8.

Consider `N/C(=N\O)c1ccc(/C=C/c2ccc(S(=O)(=O)C3=C(c4ccc(/C(N)=N/O)cc4)OC(c4ccccc4)(c4ccccc4)C3)cc2)cc1`, for which the IC50 with Leishmania donovani was 50 µM; in the data set on THP-1, more than 10 µM. Further, in data set [1], the selectivity ratio is more than 0.2.

Consider `N/C(=N\O)c1ccc(Nc2ccc(C3=C(S(=O)(=O)c4ccc(/C(N)=N/O)cc4)CC(c4ccccc4)(c4ccccc4)O3)cc2)cc1`, for which the IC50 in the data set with Leishmania donovani was more than 50 µM; in the data set with THP-1 it was 48.9 µM. Also, the selectivity ratio in data set [1] is less than 1.

Turning to `N/C(=N\O)c1ccc(C2=C(S(=O)(=O)c3ccc(/C(N)=N/O)cc3)CC(c3ccccc3)(c3ccccc3)O2)cc1`, the IC50 turned out to be 74.3 µM in the data set with Leishmania donovani and 119 µM with THP-1. The selectivity ratio in data set [1] is 1.6.

Consider `CC1(Cc2ccccc2)CC(S(=O)(=O)c2ccc(/C(N)=N/O)cc2)=C(c2ccc(Nc3ccccc3/C(N)=N/O)cc2)O1` (centres undefined), for which the IC50 with Leishmania donovani was 8.8 µM; with THP-1, 48.1 µM. Further, in data set [1], the selectivity ratio was determined as 5.5.

As for `CC1(Cc2ccccc2)CC(S(=O)(=O)c2ccc(/C=C/c3ccc(/C(N)=N/O)cc3)cc2)=C(c2ccc(/C(N)=N/O)cc2)O1` (centres undefined), the concentration for half-maximal inhibition (IC50) with Leishmania donovani and with THP-1 was more than 50 µM throughout.

On to `N/C(=N\O)c1ccc(S(=O)(=O)C2=C(c3ccccc3)OC(c3ccccc3)(c3ccccc3)C2)cc1`, for which the figures for the IC50 with Leishmania donovani and in the data set with THP-1 were 17.6 µM and 37.9 µM, respectively. Besides, the selectivity ratio in data set [1] was found to be 2.1.

In the case of `N/C(=N\O)c1ccc(S(=O)(=O)CC(=O)c2ccccc2)cc1`, the IC50 with Leishmania donovani and in the data set on THP-1 was more than 125 µM each time.

With `CC1(Cc2ccccc2)CC(S(=O)(=O)c2ccc(/C(N)=N/O)cc2)=C(c2ccc(/C=C/c3ccc(/C(N)=N/O)cc3)cc2)O1` (centres undefined), the IC50 with Leishmania donovani stood at 17.1 µM; with THP-1, 23.4 µM. For the same compound, the selectivity ratio in data set [1] turned out to be 1.4.

Take `CC1(Cc2ccccc2)CC(S(=O)(=O)c2ccc(/C(N)=N/O)cc2)=C(c2ccc(Nc3cccc(/C(N)=N/O)c3)cc2)O1` (centres undefined): the half-maximal inhibitory concentration (IC50) was more than 50 µM in the data set on Leishmania donovani and 44 µM in the data set with THP-1. The selectivity ratio in data set [1] is less than 0.9.

As for `N/C(=N\O)c1ccc(S(=O)(=O)C2=C(c3ccc(Nc4ccccc4/C(N)=N/O)cc3)OC(c3ccccc3)(c3ccccc3)C2)cc1`, the IC50 in the data set on Leishmania donovani was 13.3 µM; in the data set on THP-1, 47.8 µM. For the same compound, in data set [1], the selectivity ratio stood at 3.6.
